Measurements: article PMC5866228 (Journal of natural products, 2018)
Where “and” joins values, the source holds several entries; their conditions need not be identical. Equal values may be shown once. Entries after “also recorded” stand apart in the source; their conditions may differ.

What was measured:
[1] = system: HeLa cervical cancer cell line; conditions: cited from earlier work
[2] = system: NCI/ADR-RES drug-resistant xenograft; conditions: systemic administration; no reference given; cited from earlier work
[3] = target: T1, purified porcine brain tubulin (Sus scrofa, UniProt P02554); conditions: cited from earlier work
[4] = aqueous conditions; cited from earlier work
[5] = compared to 3; cited from earlier work
[6] = plasma / in vivo; cited from earlier work
[7] = Initial dose tolerance; format: in vivo, mice; conditions: systemic (ip), drug-sensitive or -resistant xenograft models
[8] = target: T1, purified porcine brain tubulin; test: Tubulin polymerization, turbidimetric at 340 nm; format: biochemical; conditions: 5 μM compound, tubulin 2 mg/mL, 37°C
Method in brief: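 Test compound at 5 μM, a reference taccalonolide at 5−20 μM, or vehicle (1% EtOH). Samples were prepared on ice, then warmed to 37 °C to start polymerization. Rate and extent were followed turbidimetrically at 340 nm.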

[9] = system: NCI/ADR-RES drug-resistant xenograft; format: in vivo; conditions: for days with statistically significant effects vs paclitaxel-treated tumors / tumor growth following the first drug administration on day 0: intratumoral; for first day of statistically significant difference vs vehicle-treated tumors: intratumoral 20 μg on days 0, 3, 6, 10, 14, two-way ANOVA, Tukey; for persistence of antitumor efficacy after the final dose: intratumoral injection, paclitaxel-resistant tumor; for tumor growth following the first drug administration on day 0: 20 μg 21 or 26, 40 μg paclitaxel
[10] = Hydrolytic stability in aqueous solution; format: physicochemical; conditions: 10 mg in 1:1 EtOH-PBS, 36 h, room temperature
Method in brief: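 Test compound stirred in 1× PBS–EtOH; the mixture was then vacuum-dried and extracted with CH3CN. The hydrolysis product was isolated by semipreparative C18 HPLC eluted with 60−100% CH3CN/H2O containing 0.1% formic acid. Isolated yield was the read-out.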

T1 sequence (P02554 whole entry): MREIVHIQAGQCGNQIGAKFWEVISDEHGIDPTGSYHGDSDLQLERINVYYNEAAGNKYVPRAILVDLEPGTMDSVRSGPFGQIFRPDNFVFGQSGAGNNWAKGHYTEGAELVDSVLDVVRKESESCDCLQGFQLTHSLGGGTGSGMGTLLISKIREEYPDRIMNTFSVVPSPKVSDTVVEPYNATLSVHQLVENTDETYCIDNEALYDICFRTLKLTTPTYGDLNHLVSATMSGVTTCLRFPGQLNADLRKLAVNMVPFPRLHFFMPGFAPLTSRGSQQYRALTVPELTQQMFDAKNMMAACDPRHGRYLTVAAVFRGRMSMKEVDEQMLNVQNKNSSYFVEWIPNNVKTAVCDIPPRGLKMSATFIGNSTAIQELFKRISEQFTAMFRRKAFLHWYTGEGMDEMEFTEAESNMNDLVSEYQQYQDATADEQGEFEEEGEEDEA
T1 sequence (P02550 whole entry partner): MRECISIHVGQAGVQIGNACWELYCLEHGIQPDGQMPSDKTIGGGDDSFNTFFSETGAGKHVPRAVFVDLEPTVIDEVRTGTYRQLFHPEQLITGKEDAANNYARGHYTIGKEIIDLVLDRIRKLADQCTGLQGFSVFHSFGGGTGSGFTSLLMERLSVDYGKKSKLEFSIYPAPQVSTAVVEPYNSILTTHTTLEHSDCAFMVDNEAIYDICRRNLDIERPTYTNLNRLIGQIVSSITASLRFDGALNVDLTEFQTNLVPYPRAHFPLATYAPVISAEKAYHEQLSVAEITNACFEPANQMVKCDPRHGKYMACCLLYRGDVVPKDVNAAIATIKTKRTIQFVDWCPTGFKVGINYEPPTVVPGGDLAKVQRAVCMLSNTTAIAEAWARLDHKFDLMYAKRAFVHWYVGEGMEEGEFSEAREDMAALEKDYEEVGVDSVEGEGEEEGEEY

CC(=O)O[C@@H]1[C@H]2[C@H]3[C@H]([C@H](OC(C)=O)[C@H](OC(C)=O)[C@]2(C)[C@H]2[C@H](C)[C@H]4O[C@]45OC(=O)[C@@](C)(O)[C@]5(C)[C@H]12)[C@]1(C)[C@H](C[C@@H]2O[C@@H]2[C@@H]1OC(C)=O)C(=O)[C@@H]3O [Compound 3, taccalonolide AF]
potency relative to 1 [1]: over 200 fold
efficacy in the taxane-resistant model [2]: has efficacy in this taxane-resistant model with systemic administration
effect on polymerization of purified tubulin [3]: directly stimulates the polymerization of purified tubulin
hydrolysis of C-15 acetoxy group [4]: readily hydrolyzed to generate 4 under aqueous conditions

CC(=O)O[C@H]1[C@H]2[C@H]([C@@H]3[C@@H](O)[C@@H]4[C@H]([C@H](C)[C@H]5O[C@]56OC(=O)[C@@](C)(O)[C@]46C)[C@@]3(C)[C@H]1OC(C)=O)[C@@H](O)C(=O)[C@H]1C[C@@H]3O[C@@H]3[C@H](OC(C)=O)[C@]21C [Compound 4, taccalonolide AJ]
microsomal clearance [5]: higher microsomal clearance; also recorded: increased rate of microsomal clearance as compared to 3
half-life [6]: lower in vivo half-life; also recorded: shorter plasma half-life

CC(=O)O[C@H]1[C@H]2[C@H]([C@@H]3[C@@H](OC(=O)C4CC4)[C@@H]4[C@H]([C@H](C)[C@H]5O[C@]56OC(=O)[C@@](C)(O)[C@]46C)[C@@]3(C)[C@H]1OC(C)=O)[C@@H](O)C(=O)[C@H]1C[C@@H]3O[C@@H]3[C@H](OC(C)=O)[C@]21C [Compound 19]
antitumor effects during MTD evaluations [7]: lack of observable antitumor effects
extent of tubulin polymerization compared with 4 [8]: comparable levels of tubulin polymerization compared to an equivalent concentration of 4

CC(=O)O[C@H]1[C@H]2[C@H]([C@@H]3[C@@H](OC(=O)C(C)C)[C@@H]4[C@H]([C@H](C)[C@H]5O[C@]56OC(=O)[C@@](C)(O)[C@]46C)[C@@]3(C)[C@H]1OC(C)=O)[C@@H](O)C(=O)[C@H]1C[C@@H]3O[C@@H]3[C@H](OC(C)=O)[C@]21C [Compound 20]
antitumor effects during MTD evaluations [7]: lack of observable antitumor effects
extent of tubulin polymerization compared with 4 [8]: comparable levels of tubulin polymerization compared to an equivalent concentration of 4

CC(=O)O[C@H]1[C@H]2[C@H]([C@@H]3[C@@H](OC(=O)CC(C)C)[C@@H]4[C@H]([C@H](C)[C@H]5O[C@]56OC(=O)[C@@](C)(O)[C@]46C)[C@@]3(C)[C@H]1OC(C)=O)[C@@H](O)C(=O)[C@H]1C[C@@H]3O[C@@H]3[C@H](OC(C)=O)[C@]21C [Compound 21]
first day on which a tumor reached 1,500 mm^3 ([9]; 31 days after the final dose, intratumoral 20 μg): 45 days
days with statistically significant effects vs paclitaxel-treated tumors [9]: 12 to 14 days
first day of statistically significant difference vs vehicle-treated tumors [9]: 10 days
persistence of antitumor efficacy after the final dose [9]: at least 30 days
tumor growth following the first drug administration on day 0 [9]: abruptly slowed
antitumor effects during MTD evaluations [7]: lack of observable antitumor effects
extent of tubulin polymerization compared with 4 [8]: greater extent of tubulin polymerization than equivalent concentrations of 4

CC(=O)O[C@H]1[C@H]2[C@H]([C@@H]3[C@@H](OC(=O)C(C)(C)C)[C@@H]4[C@H]([C@H](C)[C@H]5O[C@]56OC(=O)[C@@](C)(O)[C@]46C)[C@@]3(C)[C@H]1OC(C)=O)[C@@H](O)C(=O)[C@H]1C[C@@H]3O[C@@H]3[C@H](OC(C)=O)[C@]21C [Compound 22]
antitumor effects during MTD evaluations [7]: lack of observable antitumor effects

CC(=O)O[C@H]1[C@H]2[C@H]([C@@H]3[C@@H](OC(=O)c4ccc5c(c4)C(=O)c4ccccc4C5=O)[C@@H]4[C@H]([C@H](C)[C@H]5O[C@]56OC(=O)[C@@](C)(O)[C@]46C)[C@@]3(C)[C@H]1OC(C)=O)[C@@H](O)C(=O)[C@H]1C[C@@H]3O[C@@H]3[C@H](OC(C)=O)[C@]21C [Compound 24]
hydrolysis to 4, yield [10]: 67.4% and 67%

CC(=O)O[C@H]1[C@H]2[C@H]([C@@H]3[C@@H](O)[C@@H]4[C@H]([C@H](C)[C@H]5O[C@]56OC(=O)[C@@](C)(O)[C@]46C)[C@@]3(C)[C@H]1OC(C)=O)[C@@H](OC(=O)CC(C)C)C(=O)[C@H]1C[C@@H]3O[C@@H]3[C@H](OC(C)=O)[C@]21C [Compound 26]
growth of tumors with smaller initial volumes (130 – 233 mm^3) ([9]; four tumors, intratumoral 20 μg): did not increase in size even by day 54
days with statistically significant effects vs paclitaxel-treated tumors [9]: 12 to 14 days
first day of statistically significant difference vs vehicle-treated tumors [9]: 12 days
persistence of antitumor efficacy after the final dose [9]: at least 30 days
tumor growth following the first drug administration on day 0 [9]: abruptly slowed
antitumor effects during MTD evaluations [7]: lack of observable antitumor effects
extent of tubulin polymerization compared with 4 [8]: greater extent of tubulin polymerization than equivalent concentrations of 4

CC(=O)O[C@H]1[C@H]2[C@H]([C@@H]3[C@@H](O)[C@@H]4[C@H]([C@H](C)[C@H]5O[C@]56OC(=O)[C@@](C)(O)[C@]46C)[C@@]3(C)[C@H]1OC(C)=O)[C@@H](OC(=O)C(C)(C)C)C(=O)[C@H]1C[C@@H]3O[C@@H]3[C@H](OC(C)=O)[C@]21C [Compound 27]
extent of tubulin polymerization compared with 4 [8]: comparable levels of tubulin polymerization compared to an equivalent concentration of 4

CC(=O)O[C@H]1C(=O)[C@@]2(C)[C@H]([C@H](OC(=O)c3ccccc3)[C@]3(O)C[C@H](OC(=O)[C@H](O)[C@@H](NC(=O)c4ccccc4)c4ccccc4)C(C)=C1C3(C)C)[C@]1(OC(C)=O)CO[C@@H]1C[C@@H]2O [paclitaxel, reference compound]
tumor growth rate compared with vehicle up to day 14 ([9]; intratumoral 40 μg): not different statistically
tumor growth following the first drug administration on day 0 [9]: unaffected
